pKi: −log10 of the molar value.
What was measured:
Nitric oxide synthase 3 = molecular target: T1, Nitric oxide synthase 3 (Homo sapiens, UniProt P29474); assay: Inhibitory activity against human vascular endothelial nitric oxide synthase.
T1 sequence (P29474 whole entry): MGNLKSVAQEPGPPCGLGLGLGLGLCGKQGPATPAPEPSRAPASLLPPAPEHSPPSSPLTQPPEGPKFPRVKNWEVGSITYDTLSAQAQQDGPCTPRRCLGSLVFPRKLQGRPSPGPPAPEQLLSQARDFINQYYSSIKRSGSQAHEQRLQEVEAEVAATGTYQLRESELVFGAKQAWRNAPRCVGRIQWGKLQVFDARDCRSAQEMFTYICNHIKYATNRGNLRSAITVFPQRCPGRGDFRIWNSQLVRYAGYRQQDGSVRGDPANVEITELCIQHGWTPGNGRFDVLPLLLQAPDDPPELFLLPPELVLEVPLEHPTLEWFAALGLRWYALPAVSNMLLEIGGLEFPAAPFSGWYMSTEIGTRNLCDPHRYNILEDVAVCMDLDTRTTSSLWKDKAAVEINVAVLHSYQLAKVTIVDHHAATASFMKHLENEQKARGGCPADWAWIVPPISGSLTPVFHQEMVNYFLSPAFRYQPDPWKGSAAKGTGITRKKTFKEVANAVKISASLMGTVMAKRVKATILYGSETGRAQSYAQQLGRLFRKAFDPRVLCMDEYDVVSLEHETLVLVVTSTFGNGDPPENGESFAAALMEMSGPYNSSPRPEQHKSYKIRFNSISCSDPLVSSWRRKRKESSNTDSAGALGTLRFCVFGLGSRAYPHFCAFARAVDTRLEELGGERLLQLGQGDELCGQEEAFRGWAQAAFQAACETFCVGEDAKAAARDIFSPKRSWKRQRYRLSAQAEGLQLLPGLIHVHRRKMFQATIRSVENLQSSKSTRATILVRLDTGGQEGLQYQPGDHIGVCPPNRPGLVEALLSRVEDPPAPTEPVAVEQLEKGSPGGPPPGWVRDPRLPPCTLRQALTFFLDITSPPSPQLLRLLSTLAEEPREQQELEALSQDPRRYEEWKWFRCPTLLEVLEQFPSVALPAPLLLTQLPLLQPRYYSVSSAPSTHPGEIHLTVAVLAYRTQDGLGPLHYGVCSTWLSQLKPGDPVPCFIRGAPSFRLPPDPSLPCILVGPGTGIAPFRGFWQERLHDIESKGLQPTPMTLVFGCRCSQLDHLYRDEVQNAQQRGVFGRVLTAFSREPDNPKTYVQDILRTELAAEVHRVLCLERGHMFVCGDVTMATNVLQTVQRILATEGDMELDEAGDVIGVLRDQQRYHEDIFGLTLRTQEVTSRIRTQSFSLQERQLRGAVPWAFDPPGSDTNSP
In short: (§1)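 Purified human enzymes were used, with iNOS purified from the DLD-1 colorectal adenocarcinoma line. Percent inhibition was measured at three or more inhibitor concentrations and converted to inhibition constants (Ki).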

[1] = molecular target: T2, Nitric oxide synthase, inducible (Homo sapiens, UniProt P35228); assay: Percent inhibition of Human inducible Nitric Oxide Synthase (iNOS) at a concentration of 25 uM; settings: at 25 µM
In short: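 Human iNOS purified from the DLD-1 colorectal adenocarcinoma cell line. Percent inhibition of the enzyme was measured with test compound present.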

Nitric oxide synthase 1 [2] = molecular target: T3, Nitric oxide synthase 1 (Homo sapiens, UniProt P29475); assay: Inhibitory activity against human neuronal nitric oxide synthase in brain (nNOS).; format: tissue-based
[3] = molecular target: T2, Nitric oxide synthase, inducible; assay: Inhibitory activity against human inducible nitric oxide synthase (iNOS).; in short: as §1
[4] = molecular target: T4, Nitric oxide synthase 3 (Homo sapiens) (UniProt P29474); assay: Percent inhibition of human Vascular Endothelial nitric oxide synthase at a concentration of 25 uM; settings: at 25 µM
T4 sequence (whole entry): T1 sequence (P29474 whole entry)

[5] = Clearance was determined; format: ADME, organism-based; settings: in vivo
[6] = Michaelis-Menten constant was determined; format: ADME
In short: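 Human nNOS conversion of L-arginine to L-citrulline was measured over a range of arginine with inhibitor at 0, 150 and 300 nM. Velocities were fitted to V = Vmax[S]/{[S] + Km(1 + [I]/Ki)} to give Km.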

[7] = The half life was determined; format: ADME
Nitric oxide synthase 1 [8] = molecular target: T3, Nitric oxide synthase 1; assay: Percent inhibition of human Neuronal nitric oxide synthase in brain (nNOS) at a concentration of 25 uM; format: tissue-based; settings: at 25 µM
Nitric oxide synthase 1 [9] = molecular target: T3, Nitric oxide synthase 1; assay: Percent inhibition of human Neuronal nitric oxide synthase at a concentration of 25 uM; settings: at 25 µM

T3 sequence (P29475 whole entry): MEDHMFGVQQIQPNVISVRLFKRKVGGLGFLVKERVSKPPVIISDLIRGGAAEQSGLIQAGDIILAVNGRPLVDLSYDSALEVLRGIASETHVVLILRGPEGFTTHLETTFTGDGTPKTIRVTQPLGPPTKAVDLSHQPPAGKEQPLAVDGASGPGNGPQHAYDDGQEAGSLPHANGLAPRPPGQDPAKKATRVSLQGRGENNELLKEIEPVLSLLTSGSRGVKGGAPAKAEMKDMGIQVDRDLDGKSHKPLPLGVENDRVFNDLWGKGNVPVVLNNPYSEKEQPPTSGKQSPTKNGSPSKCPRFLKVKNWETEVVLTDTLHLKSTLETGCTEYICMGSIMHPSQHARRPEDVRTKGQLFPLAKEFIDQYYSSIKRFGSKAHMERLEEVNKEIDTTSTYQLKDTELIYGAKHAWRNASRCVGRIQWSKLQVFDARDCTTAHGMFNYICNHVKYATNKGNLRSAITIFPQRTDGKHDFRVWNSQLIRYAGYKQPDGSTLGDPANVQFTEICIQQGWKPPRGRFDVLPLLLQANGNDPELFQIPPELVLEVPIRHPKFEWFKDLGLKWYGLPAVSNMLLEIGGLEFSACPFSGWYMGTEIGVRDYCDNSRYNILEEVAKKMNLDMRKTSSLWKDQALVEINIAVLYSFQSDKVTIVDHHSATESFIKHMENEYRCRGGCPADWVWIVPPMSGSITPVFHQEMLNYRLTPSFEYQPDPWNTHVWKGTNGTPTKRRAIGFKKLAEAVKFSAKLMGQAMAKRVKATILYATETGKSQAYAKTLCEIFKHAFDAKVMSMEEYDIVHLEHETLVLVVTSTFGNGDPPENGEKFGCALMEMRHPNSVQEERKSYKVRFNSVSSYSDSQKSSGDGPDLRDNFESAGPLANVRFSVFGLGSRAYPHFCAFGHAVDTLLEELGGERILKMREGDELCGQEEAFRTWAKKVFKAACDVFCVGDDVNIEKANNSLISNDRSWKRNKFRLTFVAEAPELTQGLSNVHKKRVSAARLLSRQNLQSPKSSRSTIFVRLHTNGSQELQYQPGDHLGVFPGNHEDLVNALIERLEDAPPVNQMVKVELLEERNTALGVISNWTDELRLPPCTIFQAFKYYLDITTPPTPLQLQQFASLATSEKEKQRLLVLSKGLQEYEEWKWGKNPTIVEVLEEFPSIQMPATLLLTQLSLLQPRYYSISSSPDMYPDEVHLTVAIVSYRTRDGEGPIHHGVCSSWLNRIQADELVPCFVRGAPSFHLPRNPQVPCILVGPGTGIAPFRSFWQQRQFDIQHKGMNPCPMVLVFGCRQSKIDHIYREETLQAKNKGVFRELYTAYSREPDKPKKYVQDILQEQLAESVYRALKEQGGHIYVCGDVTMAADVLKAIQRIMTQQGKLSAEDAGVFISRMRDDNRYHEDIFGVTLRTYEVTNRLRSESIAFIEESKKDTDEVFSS
T2 sequence (P35228 whole entry): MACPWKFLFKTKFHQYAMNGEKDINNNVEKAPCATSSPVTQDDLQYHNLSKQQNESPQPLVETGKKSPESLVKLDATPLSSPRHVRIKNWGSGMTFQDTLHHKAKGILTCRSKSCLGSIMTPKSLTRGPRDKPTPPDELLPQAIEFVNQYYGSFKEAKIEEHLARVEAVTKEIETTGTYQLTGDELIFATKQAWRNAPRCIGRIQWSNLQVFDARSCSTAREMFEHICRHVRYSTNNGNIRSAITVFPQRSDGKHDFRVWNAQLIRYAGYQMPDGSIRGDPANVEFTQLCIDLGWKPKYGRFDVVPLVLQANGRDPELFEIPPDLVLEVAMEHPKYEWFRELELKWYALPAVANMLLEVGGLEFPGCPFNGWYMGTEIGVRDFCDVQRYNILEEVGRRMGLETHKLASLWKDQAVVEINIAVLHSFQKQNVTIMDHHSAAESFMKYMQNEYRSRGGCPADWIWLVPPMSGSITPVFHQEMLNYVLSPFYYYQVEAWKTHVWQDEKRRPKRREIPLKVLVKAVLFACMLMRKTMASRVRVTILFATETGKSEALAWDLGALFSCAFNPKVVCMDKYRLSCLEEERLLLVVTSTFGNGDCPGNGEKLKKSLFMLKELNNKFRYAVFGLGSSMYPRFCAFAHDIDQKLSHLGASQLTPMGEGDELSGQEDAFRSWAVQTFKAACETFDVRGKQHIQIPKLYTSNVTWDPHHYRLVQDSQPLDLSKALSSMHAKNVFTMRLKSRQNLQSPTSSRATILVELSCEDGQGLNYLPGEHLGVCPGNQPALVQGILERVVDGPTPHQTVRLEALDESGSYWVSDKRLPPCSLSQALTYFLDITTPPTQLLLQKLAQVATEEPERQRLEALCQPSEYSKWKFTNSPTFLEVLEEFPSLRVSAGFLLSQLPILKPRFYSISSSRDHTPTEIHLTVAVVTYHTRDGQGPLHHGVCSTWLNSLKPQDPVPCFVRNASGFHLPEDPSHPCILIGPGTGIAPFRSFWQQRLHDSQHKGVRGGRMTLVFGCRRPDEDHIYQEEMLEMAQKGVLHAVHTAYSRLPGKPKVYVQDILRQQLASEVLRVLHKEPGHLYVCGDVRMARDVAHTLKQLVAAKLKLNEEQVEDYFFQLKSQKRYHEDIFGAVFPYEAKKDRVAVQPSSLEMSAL

pKi (Nitric oxide synthase 3)	inhibition [1] [%]	pKi (Nitric oxide synthase 1 [2])	pKi [3]	Structure (SMILES)	also measured
4.51	0	5.34		CSC(=N)Nc1ccc(C(F)(F)F)cc1	
6.05		6.85	5.38	CCSC(=N)Nc1ccc(Cl)cc1	
			4.20	CCOC(=O)c1ccc(NC(=N)SCC)cc1	
	0	4.54		CC(C)SC(=N)Nc1ccc(C(F)(F)F)cc1	inhibition [4]: 0%
		5.96		CCSC(=N)Nc1ccccc1C(C)C	
			4.60	CCSC(=N)Nc1ccc(C(C)C)cc1	
5.15			4.64	CCSC(=N)Nc1cccnc1	
5.59		6.24	4.38	CSC(=N)Nc1ccc(Cl)cc1	
			4.43	CCSC(=N)Nc1ccc(C(F)(F)F)cc1.Cl	Clearance [5]: 93.3 mL/min/kg; Km [6]: 2 µM; half-life ([7]; read-out: T1/2 alpha): 4 min; half-life ([7]; read-out: T1/2 beta): 31 min
	0			N=C(Nc1ccc(C(F)(F)F)cc1)SCc1ccccc1	inhibition [4]: 0%; inhibition (Nitric oxide synthase 1 [8]): 11%
	0			CCCCSC(=N)Nc1ccc(C(F)(F)F)cc1	inhibition [4]: 0%; inhibition (Nitric oxide synthase 1 [9]): 0%
4.74				CCSC(=N)Nc1ccccc1C(F)(F)F	
4.77		6.15	4.26	CCSC(=N)Nc1ccc(OC(F)(F)F)cc1	
	4	4.19		CCCSC(=N)Nc1ccc(C(F)(F)F)cc1	inhibition [4]: 0%
4.77			4.64	CCSC(=N)Nc1ccccn1	
5.04		6.18	4.27	CCSC(=N)Nc1ccc([N+](=O)[O-])cc1	
4.80		6.10	4.66	CCSC(=N)Nc1ccncc1	
4.77	0	5.48		CSC(=N)Nc1ccc([N+](=O)[O-])cc1	
6.40		6.92	6.06	CCSC(=N)Nc1ccccc1	
	0	4.24		CCSC(=N)Nc1ccc(C(=O)O)cc1	inhibition [4]: 14%

Reference: ChEMBL document CHEMBL1130064, “Substituted N-phenylisothioureas: potent inhibitors of human nitric oxide synthase with neuronal isoform selectivity” (J Med Chem, 1997)
